In the library only some 1.9% were active in any assay of this set; here they are far more common.
ARFGAP1 inh – inhibitors of rat ARFGAP1 GAP activity, primary screen, biochemical, fluorescence polarization, GDP tracer. hit rate 0.26% among 360,000. inhibition, % at 16.5 µM. ADP-ribosylation factor GTPase-activating protein 1 (Rattus norvegicus), Q62848. Arfgap1-stimulated ARF1 GTP hydrolysis, GDP FP detection. AID 651572, 2012;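 active = inhibition above a per-plate limit, mean inhibition of low control wells plus 3 SD, cut at about 25% in these data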;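 note: 0% = DMSO wells with enzyme and 100% = wells lacking Arfgap1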
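material = rat Arfgap1 catalytic domain, aa 1-136 | also added = human ARF1(Δ1-17)-GTP substrate | compound dosing = one concentration, 16.5 µM, DMSO 1.26% | times = GTP hydrolysis reaction 2 h at 25 °C | measured by = FP, GDP Alexa 633 tracer displaced from anti-GDP antibody, 620/688 nm | evaluation = percent inhibition of Arfgap1-stimulated GTP hydrolysis | replication = single well per compound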
PLC-gamma1 inh – PLC-gamma1 enzyme inhibitors, primary screen, biochemical, fluorescence, purified enzyme. 1-phosphatidylinositol 4,5-bisphosphate phosphodiesterase gamma-1 (Homo sapiens), P19174. fluorogenic substrate. inhibition, % at 12.2 µM. hit rate 0.84% among 370,000; in the data active = inhibition above about 9.5%
ASAP1 inh – inhibitors of human ASAP1 ArfGAP activity, primary screen, biochemical, fluorescence polarization; Arf-GAP with SH3 domain, ANK repeat and PH domain-containing protein 1 (Homo sapiens), …; ASAP1-stimulated ARF1 GTP hydrolysis, GDP FP detection; inhibition, % at 16.5 µM; hit rate 0.19% among 360,000; in the data active = inhibition above about 25%;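 note: 0% = vehicle with enzyme and substrate and 100% = no enzyme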
PLCb3 inh – human PLC-beta3 inhibitors, primary screen, biochemical, fluorescence; Purified PLC-beta3, fluorogenic substrate; inhibition, % at 12.2 µM; hit rate 0.18% among 370,000;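 note: 0% = median of compound wells on plate and 100% = full blocker control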
Target sequence (Q01970 whole entry, looked up): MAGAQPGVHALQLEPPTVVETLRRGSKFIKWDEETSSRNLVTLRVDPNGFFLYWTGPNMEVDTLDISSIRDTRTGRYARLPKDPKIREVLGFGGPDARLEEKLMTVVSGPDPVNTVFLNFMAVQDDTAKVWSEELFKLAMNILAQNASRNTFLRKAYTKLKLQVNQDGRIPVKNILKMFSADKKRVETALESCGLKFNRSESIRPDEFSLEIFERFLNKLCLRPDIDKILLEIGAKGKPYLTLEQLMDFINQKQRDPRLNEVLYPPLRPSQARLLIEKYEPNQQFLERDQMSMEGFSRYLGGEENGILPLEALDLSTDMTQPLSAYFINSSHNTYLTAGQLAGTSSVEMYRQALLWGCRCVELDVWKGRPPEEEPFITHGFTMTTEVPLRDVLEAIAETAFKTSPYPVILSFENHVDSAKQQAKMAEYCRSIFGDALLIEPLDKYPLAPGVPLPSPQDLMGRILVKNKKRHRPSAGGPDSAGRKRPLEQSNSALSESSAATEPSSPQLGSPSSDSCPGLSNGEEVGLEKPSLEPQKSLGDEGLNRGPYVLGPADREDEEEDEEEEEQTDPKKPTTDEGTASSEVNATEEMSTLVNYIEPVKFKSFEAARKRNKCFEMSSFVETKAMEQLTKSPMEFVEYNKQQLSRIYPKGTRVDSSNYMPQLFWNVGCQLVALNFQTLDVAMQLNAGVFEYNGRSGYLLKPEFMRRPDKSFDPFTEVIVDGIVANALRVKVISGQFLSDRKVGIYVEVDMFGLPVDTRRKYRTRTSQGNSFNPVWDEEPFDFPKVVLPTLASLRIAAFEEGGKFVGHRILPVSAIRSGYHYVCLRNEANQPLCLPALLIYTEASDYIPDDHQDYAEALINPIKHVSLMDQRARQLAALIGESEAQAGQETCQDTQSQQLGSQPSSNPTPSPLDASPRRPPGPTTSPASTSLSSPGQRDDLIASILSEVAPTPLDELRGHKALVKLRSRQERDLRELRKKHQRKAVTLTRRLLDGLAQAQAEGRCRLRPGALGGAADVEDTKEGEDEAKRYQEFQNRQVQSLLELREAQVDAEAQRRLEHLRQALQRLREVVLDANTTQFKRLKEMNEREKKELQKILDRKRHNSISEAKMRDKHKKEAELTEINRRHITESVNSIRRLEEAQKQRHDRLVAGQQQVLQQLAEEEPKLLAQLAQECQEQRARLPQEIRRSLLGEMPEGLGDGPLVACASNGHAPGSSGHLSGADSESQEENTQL
HGIII-sPLA2 inh – human group III sPLA2 inhibitors, primary screen, biochemical, QFRET, BODIPY PC-A2 liposome substrate; Group 3 secretory phospholipase A2 (Homo sapiens), Q9NZ20; QFRET BODIPY PC-A2 liposome hydrolysis, fluorescence; inhibition, % at 12.2 µM; hit rate 0.56% among 370,000; AID 743126, 2013;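 active = inhibition above mean plus 3 SD of compounds lying within the high and low control bounds, cut at about 19% in these data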;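 note: 0% = median of test compound wells and 100% = no enzyme DMSO wells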
PLCg1 ctr – PLC-gamma1 enzyme inhibitors, counter-screen for PLC-beta3 inhibitor project, biochemical, fluorescence; inhibition, % at 12.3 µM; hit rate 3.1% among 3,300; shares compounds with PLC-gamma1 inh; purified PLC-gamma1, fluorogenic substrate; in the data active = inhibition above about 9.5%
PLCb3 confirm – PLC-beta3 inhibitor confirmation, biochemical, fluorescence, purified enzyme. shares compounds with PLC-gamma1 inh. hit rate 1% among 3,300. fluorogenic substrate fluorescence. inhibition, % at 12.3 µM
* hit, by the source's call. Cut-off read from the data, not from the text of the source, unless noted: active = inhibition above about 11%; inactive = the rest.

`CCOc1cc(/C=C2/C(=O)N(c3ccccc3)N=C2C)ccc1OC(=O)c1ccco1` gave ARFGAP1 inh 1, PLC-gamma1 inh 10*, ASAP1 inh -11, PLCb3 inh 3, HGIII-sPLA2 inh 5, PLCg1 ctr -4 and PLCb3 confirm -3.
For CCOC(=O)[C@@H](CCc1ccccc1)N[C@@H](C)C(=O)N1CCC[C@H]1C(=O)O the results were PLC-gamma1 inh -2, PLCb3 inh 2 and HGIII-sPLA2 inh -2.
For O=C(O)CC(C(=O)O)N1C(=O)/C(=C/C=C/c2ccco2)SC1=S (stereo not given) the results were ARFGAP1 inh -8, PLC-gamma1 inh 59*, ASAP1 inh 1, PLCb3 inh -11, HGIII-sPLA2 inh -6, PLCg1 ctr 52* and PLCb3 confirm -15.
`CC(=O)Nc1ccc(SC[C@H](Cc2ccccc2)N2CC[C@@H](C(C)(C)C)CCC2=O)cc1` gave ARFGAP1 inh -11, PLC-gamma1 inh 11*, ASAP1 inh 13, PLCb3 inh 3, HGIII-sPLA2 inh -8, PLCg1 ctr 3 and PLCb3 confirm 3.
O=C(Nc1nc2ncccn2c1-c1ccc(F)cc1)c1ccc(F)cc1 was read as PLC-gamma1 inh -171, PLCb3 inh -237 and HGIII-sPLA2 inh 2.
Cc1cc(=O)n(C)c(=O)n1CCCCCN1CCCC1 was read as ARFGAP1 inh -5, PLC-gamma1 inh 11*, ASAP1 inh -8, PLCb3 inh 7, HGIII-sPLA2 inh 11, PLCg1 ctr 3 and PLCb3 confirm 4.
For COc1ccc(-c2ccc(SCC(=O)Nc3cccc(C(C)=O)c3)nn2)cc1OC the results were ARFGAP1 inh 1, PLC-gamma1 inh -1, ASAP1 inh -2, PLCb3 inh -10 and HGIII-sPLA2 inh -3.
`Cc1cccc(NC(=O)C(=O)NCC2CCCN2S(=O)(=O)c2cccs2)c1` (stereo not given) gave ARFGAP1 inh 2, PLC-gamma1 inh 9.5*, ASAP1 inh -8, PLCb3 inh -6, HGIII-sPLA2 inh -12, PLCg1 ctr -4 and PLCb3 confirm -5.
`COc1ccc(NC(=O)CSc2nnc(-c3cccs3)o2)cc1Cl` gave PLC-gamma1 inh 2, PLCb3 inh 2 and HGIII-sPLA2 inh -4.
For N=c1n(Cc2ccccc2)c2ccccc2n1CC(O)COc1ccc(Cl)cc1Cl (stereo not given) the results were ARFGAP1 inh -7, PLC-gamma1 inh 12*, ASAP1 inh -9, PLCb3 inh 5, HGIII-sPLA2 inh 4, PLCg1 ctr -2 and PLCb3 confirm -3.
Screening C[C@H]1COc2cc(Br)ccc2S(=O)(=O)N1Cc1cn(Cc2ccc(Br)cc2)nn1 returned PLC-gamma1 inh 1, PLCb3 inh 0 and HGIII-sPLA2 inh 3.
Screening CC12CCC(C(=O)Nc3ccccc3N3CCOCC3)(CC1=O)C2(C)C (stereo not given) returned ARFGAP1 inh -4, PLC-gamma1 inh 9.5*, ASAP1 inh 8, PLCb3 inh 8, HGIII-sPLA2 inh 1, PLCg1 ctr -4 and PLCb3 confirm -1.
For OCC1OC(c2ccccc2)OC2COC(c3ccccc3)OC12 (stereo not given) the results were ARFGAP1 inh 15, PLC-gamma1 inh -3, ASAP1 inh -1, PLCb3 inh 4 and HGIII-sPLA2 inh -1.
Screening NC1=NC2(CCC(c3ccccc3)CC2)n2c(nc3ccccc32)N1 (stereo not given) returned ARFGAP1 inh -6, PLC-gamma1 inh 18*, ASAP1 inh -5, PLCb3 inh 14*, HGIII-sPLA2 inh 11, PLCg1 ctr 3 and PLCb3 confirm 2.

Screens from PubChem BioAssay.
